Compound activity (PubChem BioAssay)
MC4R ag barr: agonists of human melanocortin 4 receptor (MC4R) beta-arrestin | P32245 | U2OS MC4R beta-arrestin complementation, luminescence; percent of melanotan II response, DMSO zero | activation, % at 8.9 µM | 360,000 tested, 0.98% active | AID 540308;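 active means activation above a per-plate cutoff, the mean activation of sample wells on that plate plus 3 SD, cut at about 8% in these data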
Target sequence (P32245 whole entry, looked up): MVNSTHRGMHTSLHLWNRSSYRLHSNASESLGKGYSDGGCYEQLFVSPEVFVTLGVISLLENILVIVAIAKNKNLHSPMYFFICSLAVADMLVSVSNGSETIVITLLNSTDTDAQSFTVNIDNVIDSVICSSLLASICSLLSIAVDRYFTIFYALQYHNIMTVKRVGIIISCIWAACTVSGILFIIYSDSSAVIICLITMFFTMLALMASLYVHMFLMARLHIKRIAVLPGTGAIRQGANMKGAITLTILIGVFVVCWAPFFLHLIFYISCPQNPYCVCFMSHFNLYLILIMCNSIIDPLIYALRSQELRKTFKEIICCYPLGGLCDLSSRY
CFTR F508del cor: correctors of CFTR F508del function in bronchial epithelial cells | CFBE cells, YFP halide quenching; stimulated with forskolin plus potentiator P3; % fluorescence drop versus neutral controls | activity (quench increase), % at 7.58 µM | 350,000 tested, 0.36% active | AID 720511;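 active means mean added fluorescence quench of at least 8% versus neutral control, with both replicates also reaching 8%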;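 further: cells transiently co-express mutant CFTR-F508del with the halide-sensitive YFP; corrector assay measuring rescue of mutant channel to the surface after 24 h compound exposure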
MC4R antag cAMP: antagonists of human melanocortin 4 receptor (MC4R); P32245; MC4R-expressing cells, MTII-stimulated cAMP, LANCE TR-FRET; inhibition, % at 6.5 µM; 360,000 tested, 0.48% active; AID 540295;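 active means inhibition above its plate's cutoff, the mean of tested wells on that plate plus 3 SD, cut at about 29% in these data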;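 further: 0% = Melanotan II alone and 100% = Melanotan II plus saturating MCL0020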
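material = U2OS cells stably expressing human melanocortin 4 receptor (MC4R) | also added = Melanotan II challenge | dosing = single nominal compound dose of 6.5 µM | detection = TR-FRET with Eu-cAMP and labeled anti-cAMP, 671 nm | replication = singlicate | timing = compound 30 min, challenge 1 h, detection 1 h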
SMARCA2 activ: activators of SMARCA2 function; MG213 cells, MMTV-luciferase reporter, dexamethasone, overnight; activation, % at 9.1 µM; 370,000 tested, 1% active; AID 652017; in the data active means activation above about 7.8%;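 further: 0% = vehicle wells and 100% = reference activator wells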
Starred values were filed as active, the others as inactive; · = not tested or not shown. An excerpt weighted towards active compounds, which were near 2.1% of everything screened.

SMILES | MC4R ag barr | CFTR F508del cor | MC4R antag cAMP | SMARCA2 activ
C[C@H](NC(=O)[C@H]1[C@H](CO)[C@H]2Cn3c(cccc3=O)[C@H]2N1C(=O)C1CC1)c1ccccc1 | · | -2.7 | · | ·
O=C(C[C@@H]1C[C@@H]2c3cc(NC(=O)Cc4ccncc4)ccc3O[C@@H]2[C@@H](CO)O1)NCC1CC1 | · | 1.0 | · | ·
Cc1ccc(C)c(C(C)NC(=S)NCc2ccc(F)cc2)c1 (configuration not stated) | 8.2* | 1.7 | -3.8 | -3.6
COC(=O)c1cc2c(c3c4ccccc4n(S(=O)(=O)c4ccc(C)cc4)c13)C(=O)N(C)C2 | · | 0.4 | · | 7.9*
O=C(C[C@H]1CC[C@@H]2[C@H](COC[C@H](O)CN2S(=O)(=O)c2ccc(F)cc2)O1)N[C@H]1CCN(Cc2ccccc2)C1 | · | -1.2 | · | ·
O=S(=O)(N[C@H]1CC[C@H](CCn2cc(-c3ccccn3)nn2)O[C@H]1CO)c1cccc(Cl)c1 | · | 1.1 | · | ·
Nc1nonc1-n1nnc(C(=O)N/N=C/c2ccc(Br)cc2)c1-c1ccc2c(c1)OCO2 | 8.8* | 4.4 | 7.1 | -3.3
CN(C)c1ccc(NC(=O)CN2CCC(O)(c3ccccc3)CC2)cc1 | -1.8 | 1.1 | 2.7 | -2.6
Cc1ccc(Sc2ncccc2C(N)=O)cc1 | 2.3 | 0.6 | -8.4 | -0.8
Nc1ccccc1C(=O)N1O[C@@H]2C=C[C@H]1C2 | 0.9 | 8.6* | 11.0 | 2.0
O=C(C[C@@H]1CC[C@H](NC(=O)Nc2ccccc2F)[C@@H](CO)O1)NCc1ccc(F)cc1 | · | -1.8 | · | ·
COc1ccc(NC(=O)Nc2ccc3c(c2)C(=O)N([C@@H](C)CO)C[C@H](C)[C@@H](CN(C)C)OCCCC[C@H](C)O3)cc1 | · | -1.7 | · | ·
CC1(C)Oc2ccc3ccc(=O)oc3c2/C(=C/Nc2cccc(O)c2)C1=O | 8.6* | -1.2 | 10.3 | -1.6
CCN(CC)C(=O)c1oc2ccc(S(=O)(=O)N3CC(C)CC(C)C3)cc2c1C (configuration not stated) | -0.6 | 9.2* | 19.5 | -4.8
CCOC(=O)c1c(NC(=O)c2ccccc2N(C)S(=O)(=O)c2ccccc2)sc2c1CCCC2 | -2.2 | · | -5.7 | -3.1
CC(C)c1nnc(NC(=O)c2nc(S(=O)(=O)Cc3ccccc3F)ncc2Cl)s1 | · | 3.0 | · | -8.0
O=C(c1ccc(-c2cccc([N+](=O)[O-])c2)o1)N1CCN(c2ccc([N+](=O)[O-])cc2)CC1 | -2.1 | -2.8 | 1.3 | -1.2
Cc1ccc(NC(=O)CCc2c(C)nn(-c3ccc(N4CCCCC4)nn3)c2C)cc1 | -1.5 | -2.2 | 5.9 | 2.3
O=C(Nc1cc([N+](=O)[O-])ccc1O)c1cccc(C(=O)Nc2cc([N+](=O)[O-])ccc2O)c1 | -0.2 | 2.0 | 12.8 | 2.4
CN1C(=O)c2cc(NC(=O)Cc3ccccc3)ccc2OC[C@@H]2O[C@H](CC(=O)NCc3ccc(Cl)cc3)CC[C@H]21 | · | 10* | · | ·
O=C1N=C(N2CCN(c3ccccc3)CC2)S/C1=C\c1cn[nH]c1-c1ccccc1 | 8.5* | -0.9 | -3.3 | -0.7
COc1ccc(/C=N/NC(=O)c2ccc3c(c2)OCO3)cc1 | 1.1 | 1.4 | 5.8 | 4.8
CCOc1ccccc1-c1nc(-c2cc3ccc(C)cc3[nH]c2=O)no1 | 4.5 | · | 1.0 | -2.0
Cc1ccc(Nc2nc(N)nc(CCl)n2)c(C)c1 | 15.2* | -1.3 | 10.7 | -12.4
NS(=O)(=O)c1ccc(Cl)c(S(N)(=O)=O)c1 | 0.2 | 10.5* | 3.3 | -0.6
SMILES | MC4R ag barr | CFTR F508del cor | MC4R antag cAMP | SMARCA2 activ
CCOc1ccc2oc(C(=O)Nc3ccc(N4CCOCC4)cc3)c(C)c2c1 | 9.3* | · | -9.6 | -5.4
CCC(=O)c1ccc(OCC(=O)OCC(=O)Nc2cccc(S(=O)(=O)N3CCOCC3)c2)cc1 | -1.4 | -6.5 | 14.7 | 7.8*
COC(=O)C1CC23C=CCN4CCC5(c6ccccc6NC15C2C)C43 (configuration not stated) | -2.1 | 10.4* | -23.4 | -1.7
Cc1ccccc1Cn1ccc(NC(=O)c2onc(C)c2Cl)n1 | 0.8 | 3.5 | 5.7 | 7.8*
COC(=O)c1c(NC(C)=O)sc2c1CCCC2 | -1.2 | · | 7.5 | 1.7
C=CCOc1ccc(/C=C/C(=O)OCC(=O)NC2CCCCCCC2)cc1 | 0.1 | 3.1 | -5.2 | 0.7
Cc1ccc(N(C)c2nc(N)nc(N)c2N=O)cc1 | · | 9.9* | · | -5.1
O=C(C[C@H]1C[C@H]2c3cc(NS(=O)(=O)c4ccccc4)ccc3O[C@H]2[C@H](CO)O1)NC1CCCCC1 | · | -2.9 | · | ·
CO[C@@H]1CN(C)C(=O)c2ccc(NC(=O)c3ccccc3F)cc2OC[C@@H](C)NC[C@@H]1C | · | 1.5 | · | ·
CCOc1ccc(NC(=S)N(CCc2c(C)[nH]c3ccc(C)cc23)Cc2cccnc2)cc1 | -1.7 | 1.5 | 11.4 | -2.9
CN(C)C(=O)C(CCN1CCC(O)(c2ccc(Cl)cc2)CC1)(c1ccccc1)c1ccccc1 | 3.2 | 10.9* | 13.1 | -3.0
Cc1nc(NC(=O)COC(=O)c2cc3c(s2)CCC(C)C3)c(Cl)cc1Cl (configuration not stated) | -0.9 | 0.3 | -0.5 | -2.3
COc1cc(Nc2c3c(nc4ccccc24)CCC3)cc(OC)c1OC | -1.8 | 8.6* | -11.9 | -4.3
COc1ccc(/C=N/NC(=S)N[C@H]2CC3CCC2C3)cc1 (some centres not stated) | 4.8 | -0.3 | 10.2 | -1.6
COc1ccc(Cl)cc1NC(=O)Cn1nnc(C(=O)NCc2ccc3c(c2)OCO3)c1N | 8.6* | 4.9 | 3.7 | 0.1
COc1ccc(CC(=O)Nc2ccc(N3CCN(c4ccc(OC)cc4)CC3)c(C#N)c2)cc1 | 8.6* | · | 2.4 | -1.6
CSC(SC)=C(C#N)C(=O)c1ccccc1 | 24.3* | -2.6 | 38.5* | -0.5
Cc1noc(C)c1S(=O)(=O)N(C)C[C@H]1Oc2c(NC(=O)C3CCOCC3)cccc2C(=O)N([C@H](C)CO)C[C@H]1C | · | -1.3 | · | ·
CCOc1ccccc1C(=O)NCCNC(=O)c1ccccc1OCC | -0.6 | 1.2 | 2.2 | -3.0
COc1ccc(C#Cc2ccc3c(c2)O[C@H](CN(C)C(=O)Nc2cccc(OC)c2)[C@H](C)CN([C@H](C)CO)S3(=O)=O)cc1 | · | 8.6* | · | ·
C#CCn1c(=NC(=O)c2ccc(S(=O)(=O)N3CCc4ccccc4C3)cc2)sc2cc(S(N)(=O)=O)ccc21 | 9.2* | · | -4.8 | ·
CCc1cccc(CC)c1NC(=O)COC(=O)c1cccc(S(=O)(=O)N2CCc3ccccc3C2)c1 | -0.3 | · | 20.4 | -2.5
COc1ccc(Cl)cc1NC(=O)CN(C)CC(=O)Nc1cc(OC)c(OC)c(OC)c1 | -0.4 | 12.6* | 11.0 | -1.1
O=C(O)c1ccccc1C(=O)N1CCc2c([nH]c3ccccc23)C1C(F)(F)F (configuration not stated) | -0.8 | -0.3 | -5.1 | -4.9
C[C@H](CO)N1C[C@H](C)[C@@H](CN(C)C(=O)Nc2ccc(F)cc2)Oc2ccc(NC(=O)C3CCCCC3)cc2C1=O | · | -0.9 | · | ·
Cc1cc(C)cc(OCC(=O)Nc2ccc(N3CCN(S(C)(=O)=O)CC3)cc2)c1 | -2.8 | · | -0.6 | 1.6
Cn1c(/C=C/c2ccc(Br)cc2)nc2ccccc2c1=O | 9.0* | -1.5 | 25.6 | 3.3
